One experiment concerns primary human monocytes. Nature of the experiment: Real-time chemotaxis. Type of experiment: cell-based. To be noted: 1 μM ML145. In short, it runs like this:
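Monocytes isolated from healthy donor blood by negative selection (RosetteSep). Pre-incubated 15 min at room temperature in buffer with DMSO vehicle or 1 µM final antagonist. TAXIScan: 1 h migration at 37°C along gradients formed by 1 µl chemokine; no-stimulus basal. Images every minute; individual cells tracked manually; FMI parallel to gradient calculated per cell.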

A further experiment deals with PGE2-treated THP-1 cells. The experiment can be described thus: Real-time chemotaxis. Type of experiment: cell-based, human. In short, it runs like this: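 THP-1 cultured overnight with PGE2. Where stated, pre-incubated 15 min at room temperature with DMSO or 1 µM final antagonist. TAXIScan: 1 h migration at 37°C along gradients from 1 µl of 1 or 10 µM chemokine (1 µM CCL2 reference; no-stimulus basal). Frames every minute; cells tracked manually. FMI = y-axis distance/accumulated distance. Triplicate or quadruplicate runs per stimulus.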

For the next experiment, the target named is GPR35b (Homo sapiens, UniProt Q9HC97). Nature of the experiment: Inositol phosphate assay, GPR35b with Gq-Gi1/2 chimera. To be noted: 30 minutes. Type of experiment: cell-based.
Sequence of GPR35b (Q9HC97 1-340 isoform Q9HC97-2): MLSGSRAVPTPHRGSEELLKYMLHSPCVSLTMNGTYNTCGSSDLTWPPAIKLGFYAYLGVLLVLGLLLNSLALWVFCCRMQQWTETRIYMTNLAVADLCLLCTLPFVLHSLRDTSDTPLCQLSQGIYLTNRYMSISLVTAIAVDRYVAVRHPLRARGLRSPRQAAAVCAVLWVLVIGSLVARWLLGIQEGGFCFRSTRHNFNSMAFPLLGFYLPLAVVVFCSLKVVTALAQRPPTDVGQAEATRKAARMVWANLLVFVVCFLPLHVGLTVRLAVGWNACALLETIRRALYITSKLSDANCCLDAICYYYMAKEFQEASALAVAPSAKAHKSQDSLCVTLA
Experiment [1] has as its target T1, human GPR35a (Homo sapiens, UniProt Q9HC97). Nature of the experiment: Inositol phosphate assay, GPR35a with Gq-Gi1/2 chimera. It counts as cell-based. To be noted: 30 minutes.
In experiment [2] the target is T1, human GPR35a. Nature of the experiment: Inositol phosphate assay, GPR35a with Gq-G13 chimera. To be noted: 30 minutes. It counts as cell-based.
Another experiment concerns the target 3xHA-GPR35 (Homo sapiens, UniProt Q9HC97). Nature of the experiment: GPR35 endocytosis assay, L1.2 clone 23. It counts as cell-based. To be noted: 37°C, 15 minutes. The method in brief:
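L1.2 clone stably expressing N-terminal 3xHA-GPR35 (G418 1 mg/ml selection, limiting-dilution cloning), 2 x 10^6 cells/ml in RPMI/0.1% BSA. Mixed with equal volume of buffer holding agonist (20, 10 or 2 µM reference agonist; 2 µM chemokine) or DMSO vehicle. Incubated 15 min at 4°C (basal) and 37°C (endocytosis). Surface receptor by flow cytometry: anti-HA (10 µg/ml), FITC secondary, TO-PRO3.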

The target of the next experiment is rat GPR35 (Rattus norvegicus, UniProt Q33BM1). Nature of the experiment: BRET β-arrestin-2 recruitment assay, HEK293T cells, rat GPR35. It counts as cell-based. (In general: In BRET a luciferase serves as donor, and the signal depends on an acceptor being close.)
Sequence of rat GPR35 (Q33BM1 1-306): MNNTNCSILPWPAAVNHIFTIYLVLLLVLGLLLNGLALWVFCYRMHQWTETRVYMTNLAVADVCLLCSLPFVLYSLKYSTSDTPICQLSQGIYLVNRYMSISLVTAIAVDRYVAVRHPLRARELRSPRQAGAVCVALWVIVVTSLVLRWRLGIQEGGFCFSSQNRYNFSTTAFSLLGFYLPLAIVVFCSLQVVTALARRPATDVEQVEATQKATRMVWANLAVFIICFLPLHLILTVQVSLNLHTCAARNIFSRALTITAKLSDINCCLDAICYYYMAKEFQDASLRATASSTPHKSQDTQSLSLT
In a further experiment the target is mouse GPR35 (Mus musculus, UniProt Q9ES90). The experiment can be described thus: BRET β-arrestin-2 recruitment assay, HEK293T cells, mouse GPR35. Type of experiment: cell-based. In short, it runs like this: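 HEK293T cells transiently transfected with polyethylenimine to co-express mouse GPR35 and β-arrestin-2, used 48 h after transfection. β-arrestin-2 recruitment read by bioluminescence resonance energy transfer.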
Sequence of mouse GPR35 (Q9ES90 whole entry): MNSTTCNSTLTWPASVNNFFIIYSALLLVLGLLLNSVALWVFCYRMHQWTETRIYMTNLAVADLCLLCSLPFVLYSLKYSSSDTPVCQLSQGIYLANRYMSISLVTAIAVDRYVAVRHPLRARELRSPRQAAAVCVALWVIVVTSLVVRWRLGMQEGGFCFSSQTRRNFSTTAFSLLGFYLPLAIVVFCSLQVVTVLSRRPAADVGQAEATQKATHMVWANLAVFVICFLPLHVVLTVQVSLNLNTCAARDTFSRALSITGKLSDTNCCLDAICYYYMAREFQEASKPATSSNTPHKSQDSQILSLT

The next experiment concerns THP-1 cells. Nature of the experiment: Real-time chemotaxis. It counts as cell-based, human. To be noted: resting THP-1. In short, it runs like this: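 Resting THP-1 cells kept at 0.5 x 10^6/ml in supplemented RPMI 1640 with 10% FBS at 37°C, 5% CO2. TAXIScan: 1 h migration at 37°C along gradients from 1 µl of 1 µM or 10 µM chemokine (1 µM CCL2 reference); no-stimulus basal. Frames every minute; manual tracking. FMI = y-axis distance/accumulated distance. Pooled from 3 experiments, 3 movies per condition.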

A further experiment addresses T2, CCR1 (Homo sapiens, UniProt P32246).
T2 sequence (P32246 1-355): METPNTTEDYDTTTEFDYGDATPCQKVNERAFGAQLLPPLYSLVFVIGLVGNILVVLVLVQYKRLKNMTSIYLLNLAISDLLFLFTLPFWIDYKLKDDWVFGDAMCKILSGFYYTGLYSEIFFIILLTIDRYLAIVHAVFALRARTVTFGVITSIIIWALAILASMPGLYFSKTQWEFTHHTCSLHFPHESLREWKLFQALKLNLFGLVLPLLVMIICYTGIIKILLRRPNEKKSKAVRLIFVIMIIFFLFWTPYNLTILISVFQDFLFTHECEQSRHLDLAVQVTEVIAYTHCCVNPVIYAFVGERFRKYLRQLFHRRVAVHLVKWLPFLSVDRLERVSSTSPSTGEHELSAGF
The experiment can be described thus: Boyden chamber chemotaxis, CCR1 transfectants. Type of experiment: cell-based. The note with it: cleaved versus uncleaved chemokine. In short, it runs like this: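 Chemokine digested for 18 h at 37°C with 0.1-0.4 µg recombinant human chymase in 100 mM Tris-HCl (pH 7.8), 10 mM CaCl2; undigested half incubated alongside. Cleaved and uncleaved forms tested on CCR1 transfectants in 96-well Boyden chambers: 5 h migration, 37°C, 5% CO2. Migrated cells quantified by ATP luminescence (Cell Titer-Glo); chemotactic index = response/buffer-alone basal; n=3.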

The target in experiment [3] is T3, recombinant human chymase (Homo sapiens, UniProt P23946).
T3 sequence (P23946 22-247): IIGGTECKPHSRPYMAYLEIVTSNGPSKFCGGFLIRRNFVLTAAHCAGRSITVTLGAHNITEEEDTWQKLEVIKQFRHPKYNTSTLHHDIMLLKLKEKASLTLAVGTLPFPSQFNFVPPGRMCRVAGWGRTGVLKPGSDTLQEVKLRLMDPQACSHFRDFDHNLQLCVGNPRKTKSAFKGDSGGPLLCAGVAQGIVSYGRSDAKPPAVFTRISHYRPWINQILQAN
Nature of the experiment: Chemokine digestion with chymase, SDS-PAGE. The note with it: 18hr incubation, 37°C. Type of experiment: biochemical. In short, it runs like this:
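20 µg chemokine in 100 mM Tris-HCl pH 7.8, 10 mM CaCl2, split; one half given 0.1-0.4 µg chymase; both 18 h at 37°C. Samples in Tris-glycine SDS buffer heated 95°C 10 min, run on 4-12% Bis-Tris gels at 150 V for 50 min. Fixed in 25% isopropanol/10% acetic acid, stained with 0.25% Coomassie G-250 2 h, destained overnight; n=3.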

T1 sequence (Q9HC97 whole entry): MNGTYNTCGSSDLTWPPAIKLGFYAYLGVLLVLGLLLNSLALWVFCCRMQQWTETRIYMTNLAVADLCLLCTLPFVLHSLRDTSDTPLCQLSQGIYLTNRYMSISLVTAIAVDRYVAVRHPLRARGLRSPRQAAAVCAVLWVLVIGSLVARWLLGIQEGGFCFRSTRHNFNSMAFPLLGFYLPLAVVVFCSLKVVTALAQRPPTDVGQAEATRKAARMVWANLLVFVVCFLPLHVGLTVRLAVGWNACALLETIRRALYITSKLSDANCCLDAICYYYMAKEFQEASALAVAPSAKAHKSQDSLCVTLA
Sequence of 3xHA-GPR35 (Q9HC97 whole entry): as above

For the molecule `CC(/C=C1\SC(=S)N(CCCC(=O)Nc2ccc(C(=O)O)c(O)c2)C1=O)=C\c1ccccc1` [ML145], in the experiment with primary human monocytes, the “effect of pre-treatment on monocyte migration to CXCL17” value is “unaffected”. The “effect of pre-exposure on response of cells to 1μM CXCL17” value with PGE2-treated THP-1 cells (1 μM ML145, 15 minutes pre-incubation) is given as “no inhibitory effect”.

Take `N#Cc1cc(NC(=O)C(=O)O)c(Cl)c(NC(=O)C(=O)O)c1` [lodoxamide]: the “pEC50, inositol phosphate production” value on GPR35b was 9.05 +/- 0.07; on human GPR35a [1] it was 8.64 +/- 0.08; at human GPR35a [2], 9.13 +/- 0.24. Further, at 3xHA-GPR35 (1 μM and 10μM), the “endocytosis of GPR35” value is “Significant endocytosis”. Moreover, the “endocytosis of GPR35, direct comparison” value at 3xHA-GPR35 (1 μM) is on record as “significant endocytosis”.

Usually EC50 stands for the concentration giving half of the maximal effect. Take `CCCOc1ccccc1-c1nc2nn[nH]c2c(=O)[nH]1` [zaprinast]: the EC50 on rat GPR35 was 91.2 nM; on mouse GPR35 it was 1050 nM.

Consider “CCL2: chemokine purchased from Peprotech EC”, for which, in the experiment with PGE2-treated THP-1 cells (1μM, PGE2-treated THP-1), the “forward migration index (FMI‖) versus basal” value is recorded as “significantly greater than the basal response” and the “increase in the number of migrating cells versus basal” value is reported as 6 fold. The “forward migration index (FMI‖) versus basal” value in the experiment with THP-1 cells (1μM) is given as “significant response”. For the same molecule, the “cell migration versus basal” value in the experiment with THP-1 cells (gradient from 1μl of 1μM, 1 hour) was “many more cells were observed to migrate”.

B1: CCL23: CC-chemokine with extended N-terminus, purchased from Peprotech EC (protein, UniProt P55773 22-120, looked up)
C-C motif chemokine 23: RVTKDAETEFMMSKLPLENPVLLDRFHATSADCCISYTPRSIPCSLLESYFETNSECSKPGVIFLTKKGRRFCANPSDKQVQVCMRMLKLDTRIKTRKN
For the molecule B1, the “effect of chymase cleavage on chemotactic potency” value in the experiment with CCR1 is given as “increased potency”. Besides, the cleavage by chymase entry in experiment [3] was “cleaved”.

B2: CCL15: CC-chemokine with extended N-terminus, purchased from Peprotech EC (protein, UniProt Q16663 22-113, looked up)
C-C motif chemokine 15: QFTNDAETELMMSKLPLENPVVLNSFHFAADCCTSYISQSIPCSLMKSYFETSSECSKPGVIFLTKKGRQVCAKPSGPGVQDCMKKLKPYSI
Turning to B2, the “effect of chymase cleavage on chemotactic potency” value with CCR1 was “increased potency”. Moreover, in [3], the cleavage by chymase entry is recorded as “cleaved”.

The values above are taken from publication PMC6036231 (Journal of immunology (Baltimore, Md. : 1950), 2018).
